The campaign covered roughly 290,000 compounds. About 1,300 (0.45%) were called active.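 Rule for the calls: active = inhibition above the mean plus 3 SD of all compounds in the same screening run (cut at about 4.5% in these data); inactive = the rest.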 This excerpt belongs to a sample that is enriched for actives.
test system: metallo-beta-lactamase IMP-1 (Pseudomonas aeruginosa); assay: IMP-1 metallo-beta-lactamase inhibitors, primary screen, biochemical, epi-absorbance readout, Pseudomonas aeruginosa enzyme (AID 1556); details: purified IMP-1, nitrocefin hydrolysis, epi-absorbance fluorescence; at 5.6 µM; stronger effect = higher value;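 note: 0% = IMP-1 with DMSO and 100% = DMSO wells lacking enzyme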
In short: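 Test system: recombinant IMP-1 enzyme, purified / Medium: HEPES buffer pH 7.1 with ZnSO4 and Brij 35 / Doses: single dose, 5.6 µM / Times: 25 °C, 15 min preincubation, 25 min reaction / Detection: Epi-absorbance via hydrolysed-nitrocefin quenching of white-plate fluorescence, 480/530 nm, EDTA stop / Evaluation: percent inhibition from optical density relative to buffer-blank wells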

Row | Compound | inhibition
1 | COc1ccccc1C(=O)N(Cc1ccc(C)o1)C1CCS(=O)(=O)C1 (centres undefined) | -3.51% (inactive)
2 | COc1ccc2c(CC(=O)Nc3nnc(C4CC4)s3)coc2c1 | 68.4% (active)
3 | O=c1[nH]c2c(c(=O)n1Cc1ccccc1)CCC2 | -1.53% (inactive)
4 | Cc1cc(C)c2c3c(sc2n1)C(c1ccccc1)C(C#N)=C(N)O3 (centres undefined) | -3.3% (inactive)
5 | Cc1cccc(NS(=O)(=O)c2ccc([N+](=O)[O-])cc2)n1 | -1.07% (inactive)
6 | O=C1CC(Cc2ccccc2)C(=O)N1c1ccc(Cl)cn1 (centres undefined) | -3.13% (inactive)
7 | CSc1ccc(S(=O)(=O)N2CCC(C(=O)NCc3ccncc3)CC2)cc1 | -1.8% (inactive)
8 | Oc1ccc(Br)cc1C=Nc1ccc2[nH]ncc2c1 | -1.06% (inactive)
9 | CC(NC(=O)CCCC1CCCCC1)c1ccc(S(N)(=O)=O)cc1 (centres undefined) | -1.72% (inactive)
10 | Cc1ccccc1NC(=O)CN1C(=O)N/C(=C\c2cccn2-c2cccc(C(=O)O)c2)C1=O | -2.07% (inactive)
11 | COc1cccc(CNC(=O)C2CC(=O)N(C3CCCCCCC3)C2)c1 (centres undefined) | -1.11% (inactive)
12 | Cc1cccc(OCC(=O)Nc2ccc(C(=O)O)cc2NC(=O)COc2cccc(C)c2)c1 | -0.18% (inactive)
13 | COc1cc(OC)cc(-c2cc3nc(C4CCN(C(=O)OC(C)(C)C)CC4)cc(=O)n3[nH]2)c1 | -4.79% (inactive)
14 | CCOCCCNC(=S)Nc1ccc2nc(N3CCN(CC)CC3)cc(C)c2c1 | -2% (inactive)
15 | COc1cc(NC(=O)c2ccc3c(c2)OCO3)ccc1NC(=O)c1cccs1 | -2.83% (inactive)
16 | O=C(N/N=C/c1cc(Cl)cc([N+](=O)[O-])c1O)C(O)(c1ccccc1)c1ccccc1 | -3.33% (inactive)
17 | CN1C(=O)c2cccc3c(N)ccc(c23)C1=O | 41.5% (active)
18 | CC(=O)Nc1ccccc1Sc1ccc2c3c(cccc13)C(=O)N(c1ccc(C)cc1)C2=O | -1.41% (inactive)
19 | CCOc1ccc(NC(=O)N2CCN(CC)CC2)cc1 | -1.66% (inactive)
20 | O=C(NCc1ccncc1)C(=O)NCC1OCCN1S(=O)(=O)c1ccc(Br)cc1 (centres undefined) | -1.07% (inactive)

Row | Compound | inhibition
21 | O=C(Nc1cccc(F)c1)NC1CCCc2ccccc21 (centres undefined) | -1.14% (inactive)
22 | Cc1ccc(CN2CCCOCCS2(=O)=O)cc1 | -1.66% (inactive)
23 | CCCCC(c1nnnn1CS(=O)(=O)c1ccc(C)cc1)N1CCC(C(N)=O)CC1 (centres undefined) | 0.14% (inactive)
24 | COc1ccc(C(=O)NN2C(=O)C3C(c4ccccc4)C=CC(c4ccccc4)C3C2=O)cc1 (centres undefined) | 53.9% (active)
25 | Cc1cc(C)c2cc(CN(Cc3nnnn3Cc3ccc(F)cc3)C3CCCC3)c(=O)[nH]c2c1 | 6.27% (active)
26 | CCCc1cc(=O)oc2c(C)c(OCC(=O)N3CCC(C(=O)O)CC3)ccc12 | -2.1% (inactive)
27 | Nc1c(C(=O)c2cccs2)sc2nsc(SCCN3CCCCC3)c12 | 6.4% (active)
28 | O=C1/C(=C/c2ccc3c(c2)OCO3)CCC/C1=C\c1ccc2c(c1)OCO2 | 0.49% (inactive)
29 | CCCCC(=O)Nc1nc(C)c(-c2csc(Nc3ccc(Cl)cc3)n2)s1 | 0.37% (inactive)
30 | Cc1cccc2c1cnn2C(=O)CCC(=O)NC1CCCCC1 | -3.55% (inactive)
31 | CCN(CC(=O)Nc1ccc(S(=O)(=O)N2CCCC2)cc1)CC(=O)Nc1cccc(OC)c1 | 13% (active)
32 | COc1ccc(/C=N/Nc2ccccc2C(=O)O)cc1 | -1.08% (inactive)
33 | CC(=O)Nc1ccc(S(=O)(=O)N(C)c2nc3ccccc3nc2Cl)cc1 | -0.55% (inactive)
34 | Cc1ccc(C(=O)NCC(=O)NCc2cc(=O)n(C)c(=O)n2C)cc1 | -0.88% (inactive)
35 | CC1=C(C(=O)Nc2ccccc2)C(c2ccco2)C(C#N)=C(SCC(N)=O)N1 (centres undefined) | -0.1% (inactive)
36 | COc1ccc(NC(=O)CN2C(=O)COc3ccc(S(=O)(=O)N4CCOCC4)cc32)cc1 | -3.61% (inactive)
37 | Cc1c(CN2CCC(n3nccc3NC(=O)CCc3ccccc3)CC2)cnn1C | 40.5% (active)
38 | Cc1cccc2cc(CN(Cc3nnnn3Cc3ccccc3)C3CCCC3)c(=O)[nH]c12 | -0.68% (inactive)
39 | COC(=O)C1=C(C)NC2=C(C(=O)c3ccccc32)C1c1ccc(-c2ccc(C(=O)O)cc2)o1 (centres undefined) | 21.7% (active)
40 | COC(=O)c1nc(NC(=O)c2ccc(Cl)cc2)n[nH]1 | 7.73% (active)

Row | Compound | inhibition
41 | C/C(=N\Nc1ncc(Cl)cc1Cl)c1cccs1 | -0.11% (inactive)
42 | CCCc1cc(=O)oc2c(C)c(OCC(=O)Nc3ccccn3)ccc12 | 12.4% (active)
43 | COc1ccc(/C=C2\SC(=S)N(CCC(=O)Nc3ccccn3)C2=O)cc1OC | -4.91% (inactive)
44 | CCCCc1ccc(NC(=O)NCc2cccnc2)cc1 | -2.87% (inactive)
45 | COCc1c(C(=O)N/N=C\c2cccnc2)nnn1-c1nonc1N | -2.01% (inactive)
46 | COc1ccc(CNC(=O)C(=O)NCC2OCCN2C(=O)c2ccc(OC)cc2)cc1 (centres undefined) | -0.68% (inactive)
47 | CCCCCCC(O)(CCN1CCCCC1)c1ccccc1 (centres undefined) | -1.94% (inactive)
48 | CCC1=C/C(=C\c2ccc3c(c2)OCO3)C(=O)S1 | 6.67% (active)
49 | COc1cccc(CSc2nc3nc(C)cc(C)n3n2)c1 | -1.34% (inactive)
50 | CN(C)c1nc(-c2cccnc2)nc(-c2ccc(Cl)cc2)c1C#N | -2.58% (inactive)
51 | Cc1ccccc1CNC(=O)CCC(=O)N1Cc2ccccc2Oc2ncccc21 | -3.43% (inactive)
52 | CSC1=N/C(=C\C=C\c2cccs2)C(=O)S1 | 12.2% (active)
53 | CCOC(CNC(=O)C1CCN(S(=O)(=O)c2ccc3nc4c(c(C(=O)O)c3c2)CC(C)CC4)CC1)OCC (centres undefined) | -0.25% (inactive)
54 | Cc1cc(F)ccc1S(=O)(=O)N1CCCOC1CNC(=O)C(=O)NCCC1=CCCCC1 (centres undefined) | -1.85% (inactive)
55 | CC1CC(C)CN(C(=O)CSc2ccsc2[N+](=O)[O-])C1 (centres undefined) | -2.57% (inactive)
56 | Cc1cc(C)c2cc(CN(Cc3cccs3)Cc3nnnn3CC3CCCO3)c(=O)[nH]c2c1 (centres undefined) | -1.83% (inactive)
57 | CSCCC(NC(=O)c1ccc(Cl)cc1Cl)C(=O)NNC(=O)c1csc(N2CCOCC2)n1 (centres undefined) | -2.46% (inactive)
58 | Cc1cc(/C=C2\SC(=O)N(C)C2=O)c(C)n1-c1cccc(C(=O)O)c1 | -1.7% (inactive)
59 | NC(=O)c1ccc(NC(=O)COC(=O)c2c3c(nc4ccccc24)/C(=C\c2ccc4c(c2)OCO4)CCC3)cc1 | 19.6% (active)

Reference: PubChem BioAssay AID1556 (The Scripps Research Institute Molecular Screening Center, 2009)
